# Compound activity deposited in PubChem BioAssay by Broad Institute.
# A selection: hits, their analogues and other compounds. The true share with any hit is near 3.6%.
# SR-BI DiI-HDL act: activators of SR-BI mediated DiI-HDL uptake, primary screen, ldlA[mSR-BI] CHO cells, DiI fluorescence. 3 h; 100 = double the neutral-control signal. activation, % at 12.5 µM. 320,000 tested, 0.096% active;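 active means mean replicate activation of at least 60% and every replicate at or above 60%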;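 further: 0% = median plate neutral-control signal and 100% = twice that signal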
#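 Material: SR-BI-overexpressing, LDLR-lacking CHO cells | Dosing: Single compound concentration, delivered by pin transfer | Probe or stimulus: Labelled HDL, 10 µg/mL | Signal: Bottom-read cell fluorescence after medium removal, ex 550/em 595 nm | Schedule: 3 h, 37 °C | Evaluation: HDL uptake via cellular fluorescence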
# SR-BI DiI inh: inhibitors of SR-BI mediated HDL lipid uptake, primary screen, ldlA[mSR-BI] cells, fluorescence, single point; ldlA[mSR-BI] CHO cells, DiI-HDL uptake fluorescence, 3 h; inhibition, % at 12.5 µM; 320,000 tested, 0.96% active; AID 488896, 2010;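 active means mean replicate inhibition of at least 70% and a set share of replicates each scoring 70 or more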;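 further: 0% = median of neutral control wells and 100% = median of positive control wells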
# Target sequence (Q61009 whole entry, looked up): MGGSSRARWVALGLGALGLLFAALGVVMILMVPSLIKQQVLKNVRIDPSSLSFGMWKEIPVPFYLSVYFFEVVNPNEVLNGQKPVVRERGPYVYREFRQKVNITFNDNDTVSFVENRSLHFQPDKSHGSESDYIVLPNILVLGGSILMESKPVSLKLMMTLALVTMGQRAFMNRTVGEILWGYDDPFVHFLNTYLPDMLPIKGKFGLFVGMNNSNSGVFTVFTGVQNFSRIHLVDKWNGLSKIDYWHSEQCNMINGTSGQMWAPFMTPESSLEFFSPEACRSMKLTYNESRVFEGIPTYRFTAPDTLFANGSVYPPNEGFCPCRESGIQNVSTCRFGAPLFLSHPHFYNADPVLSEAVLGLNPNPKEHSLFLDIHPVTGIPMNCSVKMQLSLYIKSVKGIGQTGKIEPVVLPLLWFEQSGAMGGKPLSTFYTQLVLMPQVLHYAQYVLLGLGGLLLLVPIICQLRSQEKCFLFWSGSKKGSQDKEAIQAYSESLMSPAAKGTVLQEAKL
# HSF1 activator: HSF-1 activators, primary screen, NIH3T3-HGL cells, MG132 stress, luminescence, single point | NIH3T3-HGL HSF-1 luciferase reporter, 8 h; 100% = twice DMSO control signal | activation, % at 9 µM | 300,000 tested, 1.7% active | AID 504408, 2011;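 active means mean replicate activation of at least 50% with a set share of replicates each reaching 50%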;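 further: 0% = median of the neutral control wells and 100% = twice that signal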
# MITF act: activators of MITF-driven TRPM1 promoter reporter, primary screen, cell-based, SK-MEL-5, luciferase, single point. activation, % at 12.5 µM. AID 588334, 2011. 300,000 tested, 0.75% active. SK-MEL-5 TRPM1-promoter luciferase, 24 h; % of positive control, neutral wells = 0;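 active means mean activation of at least 80% with every replicate also reaching 80%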;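 further: 0% = neutral control wells and 100% = parthenolide positive control wells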
# Wnt bcat act: Wnt/beta-catenin pathway activators, primary screen, cell-based, plate reader, single point | Wnt/beta-catenin reporter cell assay, activator | activation, % at 9.35 µM | 300,000 tested, 1.2% active | AID 743398, 2014; in the data active means activation above about 30%, passing the limit was not always enough;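 further: 0% = neutral control wells and 100% = positive control wells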
# An asterisk follows results filed as active; ? = inconclusive; / = not tested or not shown.
SMILES,SR-BI DiI-HDL act,SR-BI DiI inh,HSF1 activator,MITF act,Wnt bcat act
CCC(=O)Nc1cccc(-c2nnc(-c3ccccc3)o2)c1,3,-3,22,100*,1
CCCCc1c(-c2ccccc2OC)ncn1Cc1c(Cl)cccc1Cl,/,/,/,/,-3
COc1cccc(CNC(=O)COc2cc3c(c4oc(=O)cc(C)c24)CCC(C)(C)O3)c1,-77,77*,2,-4,0
Cc1ccc(NC(=O)COC(=O)c2cc(=O)c3ccccc3o2)cc1F,11,-11,/,6,2
O=C(Nc1ccc(NC(=O)c2ccc(Cl)cc2Cl)cc1)c1cccs1,-21,21,-6,12,0
CCn1c(SCC(=O)c2ccc(Cl)cc2)nnc1-c1ccoc1C,-32,32,75*,14,5
Cn1cccc1C(=O)OCc1cc(-c2ccco2)on1,-9,9,/,98*,27
N/C(=N\OC(=O)/C=C/c1ccccc1)c1cccnc1,24,-24,?,51,/
C[C@@H]1CN([C@@H](C)CO)C(=O)CCCn2cc(nn2)CO[C@H]1CN(C)C(=O)Cc1ccccc1,/,/,/,/,-1
CC(CSc1nc2ccccc2s1)Cn1c(N2CCCC2)nc2c1c(=O)[nH]c(=O)n2C (stereo not given),-28,28,56*,-10,/
CSc1nc2nccc(/C=C\c3ccccc3)n2n1,-11,11,56*,-23,1
COc1ccc(CN(C)CC(=O)Nc2ccccc2C(=O)NC2CC2)cc1F,-21,21,/,11,2
Cc1oc(-c2ccccc2F)nc1CS(=O)(=O)CC(=O)NCCCN1CCN(C)CC1,8,-8,148*,-11,-1
Cc1ccc(O)c(-c2cc(C(=O)NCc3ccc4c(c3)OCO4)[nH]n2)c1,16,-16,49,-4,/
Cc1ccnc(NC(=O)Nc2cccc(F)c2)n1,23,-23,35,28,80*
COc1ccc(C(=O)/C=C/c2ccc(OC)c(CN3CCOCC3)c2)cc1,-6,6,34,-13,6
O=C(Nc1cccc(Cl)c1)c1ccc(NCCCN2CCOCC2)c([N+](=O)[O-])c1,-71,71*,-8,1,/
CC(=O)c1cnc(Nc2cccc(C)c2)s1,6,-6,17,92*,-2
C[C@H]1CN([C@@H](C)CO)C(=O)Cc2cc(NC(=O)CCC(F)(F)F)ccc2O[C@H]1CN(C)Cc1ccc(-c2ccccc2)cc1,154*,-154,/,/,-9
C=CCn1c(=O)c(C(=O)Nc2ccccc2C)c(O)c2ccccc21,14,-14,75*,44,6
COc1cc(SC)ccc1C(=O)Nc1ccc(C)cc1,-61,61,55*,14,50*
O=C(Nc1ccc2c(c1)OCO2)c1ccc(Cl)cc1Cl,-5,5,53*,64,6
COc1ccc(-c2n[nH]c(C)c2-c2ccc(Cl)cc2)c(O)c1,-46,46,30,-9,/
CCCC(=O)Nc1ccc(C(=O)Nc2ccc([N+](=O)[O-])cc2OC)cc1,-77,77*,17,12,-1
Nc1nc(SCC(=O)Nc2ccc(Br)cc2Br)n[nH]1,-8,8,/,15,-2
SMILES,SR-BI DiI-HDL act,SR-BI DiI inh,HSF1 activator,MITF act,Wnt bcat act
O=C(N[C@@H](Cc1cccnc1)C(=O)N1CCC[C@H]1C(=O)NC1CCCC1)C1CC1,/,/,/,/,1
CSc1nc(S(C)(=O)=O)nc2[nH]c(=O)[nH]c12,1,-1,/,6,-2
NC(=S)NNc1ccnc2cc(Cl)ccc12,-90,90*,7,-6,0
CC(C)c1cc(C(=O)NCCc2ccccc2)no1,/,/,12,65,39*
O=C(N/N=C/c1sc2ccccc2c1O)c1cccc2ccccc12,-106,106*,-7,-42,/
OCC[C@@H]1C[C@H](O)[C@@H](O)[C@]2(OCc3ccc(CO)cc32)O1,/,/,/,/,3
COc1ccc(/C(N)=N/OC(=O)C2CCCCC2)cc1,5,-5,49,47,40*
Cc1cccc(C)c1-n1nnnc1C(c1ccnc2ccccc12)N1CCCN(C(=O)OC(C)(C)C)CC1 (stereo not given),/,/,/,/,4
O=C(/C=C/[C@H]1O[C@@H](n2cnc3c(NC(=O)c4ccccc4)ncnc32)[C@H](O)[C@@H]1O)N[C@@H](CO)Cc1c[nH]c2ccccc12,/,/,/,/,-2
Clc1ccc(-c2nc3c4ccccc4ccn3c2CC2CCCCC2)cc1,/,/,/,/,3
C[C@@H]1CN([C@@H](C)CO)C(=O)c2cc(Br)cnc2O[C@H]1CN(C)C(=O)CN1CCOCC1,/,/,/,/,-1
CCCCN(C)c1c(C)nc2ccc(C(=O)Nc3ccc(OC)c(OC)c3)cn12,/,/,/,/,-2
O=[N+]([O-])c1ccc(N/N=C/c2ccccc2)c(F)c1,0,0,40,87*,34*
CCCCCc1ccc(-c2cn(Cc3ccc(C)cc3)nn2)cc1,21,-21,10,13,6
CN(CC(=O)O)Cc1oc(CO)cc(=O)c1O,14,-14,/,11,-3
COc1ccc(NC(=O)NNC(=O)c2cc3ccccc3cc2O)cc1,/,96*,2,-12,3
CCOC(=O)C(C)(C)Sc1nc2c(cnn2-c2ccc(C)cc2)c(=O)[nH]1,-41,41,7,5,-3
CCNc1ncnc2[nH]ncc12,8,-8,/,14,-7
Cn1c(NCc2ccc(Cl)cc2)nc2ccccc21,-16,16,54*,45,8
COC(=O)c1ccc(/C=N/N2CCN(Cc3ccc(Cl)cc3)CC2)cc1,/,/,1,/,51*
O=C(CSc1nnc(CNc2ccc(Cl)cc2)n1Cc1ccccc1)NCc1ccco1,12,-12,63*,/,-2
O=C1[C@H](c2ccccc2)[C@@H](c2ccncc2)N1c1ccncc1,/,/,/,/,1
N=c1oc2ccc(Cl)cc2cc1C(=O)Nc1ccc(F)cc1,-29,29,16,36,36*
COc1ccc(C2CC(C)(c3ccc(OC)cc3)Nc3ccccc3N2)cc1 (stereo not given),-17,17,58*,/,49*
Cc1ccc(C(=O)N/N=C\C=C\c2ccc(Br)cc2)cn1,-13,13,-11,-19,2
CCNC(=O)C1(C)CCCN(C(=O)c2cccnc2Oc2ccccc2)C1 (stereo not given),/,/,/,/,1
CNc1nc(-c2ccc3c(c2)CCN3C(=O)c2ccccc2F)cs1,-70,70,6,46,0
N/C(=N\OC(=O)c1ccc(Cl)cc1)c1ccc(Cl)cc1,/,/,-3,96*,-1
